# Rin1 Abl inh – inhibitors of human Rin1-Abl protein interaction; TR-FRET Rin1/Abl binding, biochemical; inhibition, % at 7.35 µM; 0.4% of 360,000 active; in the data active = inhibition above about 5%, passing the limit was not always enough
# UCH37 inh – human UCH37 deubiquitinating enzyme inhibition | Q9Y5K5 | purified proteasome/UCH37, Ub-AMC cleavage fluorescence | inhibition, % (no concentration beside the values) | 0.33% of 330,000 active | AID 588478;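 active = mean inhibition over replicate wells above about 20%, limit read from the data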;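 note: 0% = compound-free wells with enzyme and 100% = wells lacking proteasome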
#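 System: Proteasome-associated human UCH37 deubiquitinase; Input: 0.15 nM proteasome in added enzyme buffer; Also added: Ub-AMC substrate from 1 µM stock; Incubation: 30 min compound-proteasome preincubation then 25 min substrate reaction, room temperature; Detection: fluorescence, ex 355 nm, em 460 nm; Read-out: % inhibition of Ub-AMC cleavage fluorescence; Benchmarks: no-proteasome and no-compound wells.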
# PKA-R1A act – PKA-R1A complex activation; PKA-R1A dissociation, Cy5-IP20 fluorescence polarization; scaled: DMSO 0%, 113 µM cGMP 100%; activation, % at 11.4 µM; 0.083% of 340,000 active; AID 504707;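 active = percent activation above the mean of all tested compounds plus 3 SD, cut at about 19% in these data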;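 note: higher means more PKAc released from R1A so a rise in polarization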
# PKA-R2B act – activators of human PKA-R2B complex | PKA-R2B holoenzyme dissociation, Cy5-IP20 fluorescence polarization; R2B truncated from residue 108, S112A mutant; 0% DMSO only, 100% 113 µM cGMP | AID 504700 | activation, % at 11.4 µM | 0.079% of 340,000 active | P22694+P31323;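 active = activation above a cutoff set at the mean over all compounds plus 3 SD, cut at about 18% in these data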;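 note: higher means more holoenzyme dissociation and a rise in polarization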
# UCH37 confirm – reconfirmed inhibitor of human deubiquitinase UCH37. shares compounds with UCH37 inh. Proteasome-bound UCH37, Ub-AMC cleavage fluorescence. 27% of 480 active. AID 624100. inhibition, % at 20 µM;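 active = average inhibition over replicates above about 50%, so the earlier screening hit is confirmed, limit read from the data; inactive = the rest, counted as false positives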;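 note: based on cleavage rate fitted by regression over a 30 min kinetic read; 0% = proteasome plus Ub-AMC and 100% = Ub-AMC without proteasome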
# Active calls of the source: *; . = no result shown. The list is not random: actives were taken first. Their share in the collection is about 0.79%.
SMILES,Rin1 Abl inh,UCH37 inh,PKA-R1A act,PKA-R2B act,UCH37 confirm
Oc1cc2c(c(Cl)c1O)CCNCC2c1ccccc1 (stereo not given),8,5,2,5,.
O=C(O)c1cccc(NC2=C(n3nnc4ccccc43)C(=O)c3ccccc3C2=O)c1,-6,52*,0,2,55*
O=C(NNc1cc(N2CCOCC2)nc(N2CCOCC2)n1)c1ccc([N+](=O)[O-])cc1,-6,26*,-2,0,18
COC(=O)C1C(=O)C2=C(CC1C)NC(C)=C(C(=O)OC1CCCC1)C2c1ccc(N(C)C)cc1 (stereo not given),-2,2,-18,-9,.
CC(OC(=O)c1ccc2c(=O)n3c(nc2c1)CCCCC3)C(=O)Nc1ccc(F)cc1Cl (stereo not given),-1,0,-7,-10,.
CN(Cc1ccccc1)C(=O)c1cccc(NC(=O)Cc2cccc([N+](=O)[O-])c2)c1,2,3,-3,-22,.
C[C@H](NC(=O)c1nc[nH]c1C(=O)N[C@@H](Cc1ccccc1)C(=O)OCc1ccccc1)C(=O)OC(C)(C)C,2,1,-4,-5,.
CN=c1scc(-c2ccccc2F)n1N=Cc1ccc(O)c(O)c1O,.,3,.,.,.
Cn1cnc([N+](=O)[O-])c1NC(C)(C)C,-3,9,-8,-2,.
O=C1C(Nc2ccc(O)cc2)=CC(=NS(=O)(=O)c2cccs2)c2ccccc21,.,75*,.,.,42
Cn1cnc([N+](=O)[O-])c1S(=O)(=O)c1ccc(Cl)cc1,1,49*,-17,4,13
COc1ccc(/C=C2\Oc3cc(OCC(=O)N4CCC[C@H]4C(=O)O)ccc3C2=O)c(OC)c1,-5,3,3,5,.
CCOc1ccccc1NC(=O)COC(=O)c1cc[n+]([O-])cc1,-1,0,-8,-7,.
Cc1ccc(C(C(=O)NC2CCCC2)N(Cc2ccc3c(c2)OCO3)C(=O)Cc2cccs2)cc1 (stereo not given),3,36*,4,0,-13
CCCOc1ccc(C2=CC(=O)C[C@H](c3ccc(OC)cc3)C2)cc1,-1,36*,4,7,-2
O=C1Cc2ccccc2C(=O)N1CCc1ccccc1,2,62*,-3,2,10
S=C(Nc1ccc(Nc2ccccc2)cc1)Nc1ccccn1,0,46*,2,-7,-4
CCCCOC(=O)c1ccc(NC(=O)Nc2ccc(OC)c(OC)c2)cc1,3,38*,-5,0,-16
Cc1oc2c(c1C(=O)c1ccccc1)C(=O)C(=O)c1ccccc1-2,-3,49*,-8,-10,33
COc1cc(-c2oc3cc(O)cc(O)c3c(=O)c2O[C@@H]2O[C@H](COC3O[C@@H](C)[C@H](O)[C@@H](O)[C@H]3O)[C@@H](O)[C@H](O)[C@H]2O)ccc1O (stereo not given in full),2,4,3,5,.
COc1ccccc1NC(=O)COC(=O)c1ccc([N+](=O)[O-])s1,-3,72*,-3,-13,5
CC(C)(C)C(=O)[C@@H]1[C@@H]2C(=O)N(c3ccc4c(c3)OCCO4)C(=O)[C@@H]2C2c3ccccc3C=CN21 (stereo not given in full),0,12,-16,-12,.
NS(=O)(=O)c1ccc(NC2=CC(=O)C(=O)c3ccccc32)cc1,1,.,-2,-2,.
CC(C)CNC(=O)COc1cccc(C(=O)NCc2ccccc2)c1,3,36*,1,14,12
O=C(COC(=O)c1ccc([N+](=O)[O-])s1)NCCc1ccccc1,-2,81*,-10,-6,14
SMILES,Rin1 Abl inh,UCH37 inh,PKA-R1A act,PKA-R2B act,UCH37 confirm
CCOc1ccc(C2=Nn3c(nnc3-c3ccccc3OC)SC2)cc1,-2,6,-6,3,.
Cc1ccc(Cl)cc1NC1=C/C(=N\S(=O)(=O)c2cccs2)c2ccccc2C1=O,2,43*,2,-3,31
CN1CCN(S(=O)(=O)c2ccc(Oc3ccc(Br)cc3F)nc2)CC1,0,3,-1,-8,.
CN(Cc1ccccc1)C(=O)c1cccc(NC(=O)Cc2ccc([N+](=O)[O-])cc2)c1,0,41*,9,0,9
CCc1nnc(NC(=O)c2cccc(S(=O)(=O)N3CCc4ccccc43)c2)s1,-3,-4,-6,-5,.
O=C(COC(=O)c1ccc([N+](=O)[O-])s1)NCc1ccc(F)cc1,0,65*,-4,4,25
COc1ccccc1N1CC(C(=O)NCCC2=CCCCC2)CC1=O (stereo not given),2,0,3,-5,.
COc1cc(NC(=S)NC2CC(C)(C)NC(C)(C)C2)cc(OC)c1,-3,0,-10,-4,.
Cc1ccc(S(=O)(=O)NC2=C(N3CCN(Cc4ccccc4)CC3)C(=O)c3ccccc3C2=O)cc1,-7,6,0,6,.
CCCOc1ccc(/C(O)=C2/C(=O)C(=O)N(CCN(C)C)C2c2ccc(O)c(OC)c2)cc1 (stereo not given),-3,22*,1,15,-6
CC[n+]1c(/C=C/c2c[nH]c3ccccc23)ccc2cc(C)ccc21,.,29*,.,.,42
COc1ccc2nc(SCC(=O)NCC3CCCO3)c(C#N)cc2c1 (stereo not given),-3,-18,6,0,.
O=c1c(O[C@@H]2O[C@H](CO)C(O)C2O)c(-c2ccc(O)c(O)c2)oc2cc(O)cc(O)c12 (stereo not given in full),7,3,0,1,.
CCOC(=O)N1CCN(C2=C(NS(=O)(=O)c3ccc(C)cc3)C(=O)c3ccccc3C2=O)CC1,1,42*,-7,1,53*
NC(=O)COC(=O)c1ccc(Cl)c(S(=O)(=O)N(Cc2ccccc2)c2ccc(Cl)cc2)c1,2,39*,-9,-11,-37
CN1CCS/C1=C/C=C1\SC(=S)N(CC(=O)O)C1=O,-35,38*,-4,11,30
O=c1[nH]c(Nc2ccccc2)cc2cc(Br)ccc12,-1,44*,-3,-6,19
O=C(NCCC1=CCCCC1)c1ccc(Br)o1,1,83*,-1,7,91*
COc1ccc(NC(=S)Nc2ccc3nsnc3c2)cc1,0,40*,-8,-5,36
O=C(NCc1ccccc1)c1ccc(N2CCC3(CC2)CC(c2ccccc2)=NO3)c([N+](=O)[O-])c1,0,47*,12,0,3
Cc1ccc(C(=O)OCC(=O)NC(C)c2ccccc2)s1 (stereo not given),2,0,-6,0,.
O=C1C2C3CCCC3=C3CCCC3C2C(=O)N1c1ccc(Cl)cc1 (stereo not given),0,63*,-1,-4,75*
COc1ccc(COC(=O)C2=C(C)NC(=O)NC2c2ccc(OC)cc2)cc1 (stereo not given),3,0,-6,-14,.
CC(=O)Nc1ccc(SCC(=O)c2cc(C)n(C)c2C)cc1,0,43*,-4,-1,-3
Cc1ccc(/C=C2\SC(=S)N(NS(=O)(=O)c3ccc(C)cc3)C2=O)cc1,-1,11,-4,-1,.
Cc1ccc(NC(=O)COC(=O)c2ccc([N+](=O)[O-])s2)c(C)c1,0,31*,-16,8,20
Cc1c(Cl)cnc(NC(=O)COC(=O)c2ccc3c(c2)OCO3)c1Cl,-5,2,7,-7,.
